The source made the active and inactive calls. No cut-off for these calls is given here.
Assays:
[1] = biological target: T1, Protein ENL (Homo sapiens, UniProt Q03111); experiment: Inhibition of human His-ENL YEATS domain and biotinylated H3K9ac peptide interaction by AlphaScreen assay
T1 sequence (Q03111 whole entry): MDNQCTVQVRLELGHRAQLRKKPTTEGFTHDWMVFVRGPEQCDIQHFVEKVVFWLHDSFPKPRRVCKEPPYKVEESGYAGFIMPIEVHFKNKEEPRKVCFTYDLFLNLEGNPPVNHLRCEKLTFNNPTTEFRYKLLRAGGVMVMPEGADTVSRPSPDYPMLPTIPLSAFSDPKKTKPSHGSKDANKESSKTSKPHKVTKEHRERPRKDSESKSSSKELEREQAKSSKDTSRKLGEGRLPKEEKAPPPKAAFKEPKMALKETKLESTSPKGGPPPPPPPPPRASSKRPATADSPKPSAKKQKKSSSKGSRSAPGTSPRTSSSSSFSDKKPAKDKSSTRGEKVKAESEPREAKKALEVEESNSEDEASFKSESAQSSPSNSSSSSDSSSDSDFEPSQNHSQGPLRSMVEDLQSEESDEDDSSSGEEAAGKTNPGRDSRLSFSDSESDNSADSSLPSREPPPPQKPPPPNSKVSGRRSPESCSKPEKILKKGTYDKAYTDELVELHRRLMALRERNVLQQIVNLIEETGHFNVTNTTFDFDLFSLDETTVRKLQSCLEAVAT

[2] = biological target: T2, YEATS domain-containing protein 4 (Homo sapiens, UniProt O95619); experiment: Inhibition of human His-GAS41 YEATS domain and biotinylated H3K27ac peptide interaction at 20 uM by AlphaScreen assay
T2 sequence (O95619 whole entry, the tested form may be a part): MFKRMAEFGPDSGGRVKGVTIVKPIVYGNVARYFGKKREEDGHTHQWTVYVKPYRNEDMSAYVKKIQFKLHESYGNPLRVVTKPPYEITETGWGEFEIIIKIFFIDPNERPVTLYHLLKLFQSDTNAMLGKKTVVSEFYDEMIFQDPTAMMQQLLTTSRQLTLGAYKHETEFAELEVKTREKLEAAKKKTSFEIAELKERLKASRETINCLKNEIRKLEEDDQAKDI

[3] = biological target: T3, Protein AF-9 (Homo sapiens) (UniProt P42568); experiment: Inhibition of human His-AF9 YEATS domain and biotinylated H3K9ac peptide interaction at 20 uM by AlphaScreen assay
T3 sequence (whole entry): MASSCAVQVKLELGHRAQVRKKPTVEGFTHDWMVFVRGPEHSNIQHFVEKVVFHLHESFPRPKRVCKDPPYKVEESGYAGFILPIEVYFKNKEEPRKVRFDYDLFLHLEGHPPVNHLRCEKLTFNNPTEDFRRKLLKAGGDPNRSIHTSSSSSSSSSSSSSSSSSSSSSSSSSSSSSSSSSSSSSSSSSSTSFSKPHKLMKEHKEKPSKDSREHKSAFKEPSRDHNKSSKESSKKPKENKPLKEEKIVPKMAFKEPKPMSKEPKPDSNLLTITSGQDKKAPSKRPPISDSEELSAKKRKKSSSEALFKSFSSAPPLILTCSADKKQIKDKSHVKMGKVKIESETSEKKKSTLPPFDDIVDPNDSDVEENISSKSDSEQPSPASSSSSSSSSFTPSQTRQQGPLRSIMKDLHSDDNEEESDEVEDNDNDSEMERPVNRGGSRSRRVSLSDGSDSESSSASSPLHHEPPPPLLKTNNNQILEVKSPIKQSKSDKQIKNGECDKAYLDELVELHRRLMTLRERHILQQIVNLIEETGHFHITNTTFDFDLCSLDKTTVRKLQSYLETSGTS

[4] = biological target: T2, YEATS domain-containing protein 4; experiment: Inhibition of human His-GAS41 YEATS domain and biotinylated H3K27ac peptide interaction by AlphaScreen assay
Procedure, shortened: (§1)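 His-tagged YEATS domains were expressed in E. coli Rosetta-2 (DE3) pLysS and purified on Ni-NTA. Partners were biotinylated peptide on streptavidin donor and Ni2+-chelate acceptor beads: AF9 30 nM with H3K9ac, GAS41 100 nM with H3K27ac, YEATS2 100 nM with H3K27cr. Peptides at 30 nM, buffer 50 mM HEPES pH 7.4, 100 mM NaCl, 0.1% BSA, 0.05% CHAPS. Thirteen-point 3-fold series from 54 μM to 0.1 nM, 4–6 replicates, signal normalised to no-compound control, four-parameter fit.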

[5] = biological target: T4, YEATS domain-containing protein 2 (Homo sapiens) (UniProt Q9ULM3); experiment: Inhibition of human His-YEATS2 YEATS domain and biotinylated […] peptide interaction at 20 uM by AlphaScreen assay
T4 sequence (whole entry): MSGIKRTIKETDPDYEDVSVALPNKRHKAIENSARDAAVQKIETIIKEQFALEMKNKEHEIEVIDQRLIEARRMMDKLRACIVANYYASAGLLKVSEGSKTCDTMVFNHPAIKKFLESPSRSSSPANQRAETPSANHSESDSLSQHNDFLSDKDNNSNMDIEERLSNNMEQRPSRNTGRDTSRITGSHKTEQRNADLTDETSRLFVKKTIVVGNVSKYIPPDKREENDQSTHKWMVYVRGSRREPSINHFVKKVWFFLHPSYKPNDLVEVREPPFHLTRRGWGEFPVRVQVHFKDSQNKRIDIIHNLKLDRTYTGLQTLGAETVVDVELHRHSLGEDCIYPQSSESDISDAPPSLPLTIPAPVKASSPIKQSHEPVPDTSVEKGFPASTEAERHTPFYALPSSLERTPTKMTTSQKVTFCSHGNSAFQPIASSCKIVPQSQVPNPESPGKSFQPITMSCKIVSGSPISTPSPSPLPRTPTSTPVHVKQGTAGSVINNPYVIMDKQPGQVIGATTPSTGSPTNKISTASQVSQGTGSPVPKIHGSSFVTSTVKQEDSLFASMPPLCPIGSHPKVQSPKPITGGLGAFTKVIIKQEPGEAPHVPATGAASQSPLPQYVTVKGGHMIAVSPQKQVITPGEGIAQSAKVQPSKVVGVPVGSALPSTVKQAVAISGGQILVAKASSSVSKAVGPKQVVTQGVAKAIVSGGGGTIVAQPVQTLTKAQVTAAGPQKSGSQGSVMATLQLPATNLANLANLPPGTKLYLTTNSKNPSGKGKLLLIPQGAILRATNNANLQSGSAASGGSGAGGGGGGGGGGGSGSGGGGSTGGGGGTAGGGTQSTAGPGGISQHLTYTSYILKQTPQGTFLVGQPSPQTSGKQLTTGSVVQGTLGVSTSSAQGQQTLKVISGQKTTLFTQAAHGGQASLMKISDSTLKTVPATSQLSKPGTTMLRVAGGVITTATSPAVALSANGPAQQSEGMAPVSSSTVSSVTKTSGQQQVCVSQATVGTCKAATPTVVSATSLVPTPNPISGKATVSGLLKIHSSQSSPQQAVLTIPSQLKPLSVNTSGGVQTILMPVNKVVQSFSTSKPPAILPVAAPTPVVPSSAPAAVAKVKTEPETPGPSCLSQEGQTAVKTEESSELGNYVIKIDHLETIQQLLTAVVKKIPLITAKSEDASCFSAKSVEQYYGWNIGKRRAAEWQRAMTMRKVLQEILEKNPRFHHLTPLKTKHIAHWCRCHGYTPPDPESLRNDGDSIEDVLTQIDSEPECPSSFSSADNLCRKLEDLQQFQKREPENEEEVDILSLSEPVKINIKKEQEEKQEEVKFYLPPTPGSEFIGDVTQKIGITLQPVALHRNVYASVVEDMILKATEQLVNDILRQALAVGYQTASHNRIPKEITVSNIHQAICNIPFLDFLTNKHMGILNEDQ

[6] = biological target: T5, YEATS domain-containing protein 2 (Homo sapiens, UniProt Q9ULM3); experiment: Inhibition of human His-YEATS2 YEATS domain and biotinylated […] peptide interaction by AlphaScreen assay; procedure, shortened: as §1
T5 sequence (Q9ULM3 whole entry): T4 sequence (whole entry)

[7] = biological target: T6, Protein AF-9 (Homo sapiens, UniProt P42568); experiment: Inhibition of human His-AF9 YEATS domain and biotinylated H3K9ac peptide interaction by AlphaScreen assay
T6 sequence (P42568 whole entry): T3 sequence (whole entry)

[8] = organism: Homo sapiens; experiment: Selectivity ratio of IC50 for human His-AF9 YEATS domain to IC50 for human His-ENL YEATS domain
[9] = biological target: T7, Protein ENL (Homo sapiens) (UniProt Q03111); experiment: Inhibition of human His-ENL YEATS domain and biotinylated H3K9ac peptide interaction at 5 uM by AlphaScreen assay
T7 sequence (whole entry): T1 sequence (Q03111 whole entry)

SMILES: O=C(NCc1ccc(CNc2ccc(F)cn2)cc1)c1ccc2nncn2c1
- IC50 [1]: > 5000 nM

SMILES: O=C(NCc1ccc(CN2CCC2)cc1)c1ccc2nncn2c1
- inhibition [2]: Active
- inhibition [3]: Active
- IC50 [4]: > 54000 nM
- inhibition [5]: Active
- IC50 [6]: 18500 nM

SMILES: CC(C)C1CCN1Cc1ccc(CNC(=O)c2ccc3nncn3c2)cc1 (stereo not given)
- IC50 [1]: 266 nM

SMILES: O=C(NCc1ccc(CN2CCOCC2)cc1)c1ccc2nncn2c1
- IC50 [1]: 891 nM

SMILES: O=C(NCc1ccc(CN2CCC2)cc1)c1ccc2ncnn2c1
- IC50 [1]: > 5000 nM

SMILES: CC(C)c1cnc(NCc2ccc(CNC(=O)c3ccc4nncn4c3)cc2)nc1
- IC50 [1]: > 1000 nM

SMILES: CSc1ccc(CNC(=O)c2ccc3nncn3c2)cc1
- inhibition [2]: Active
- inhibition [3]: Active
- IC50 [4]: > 54000 nM
- IC50 [7]: 1850 nM
- Ratio [8]: 4
- IC50 [1]: 230 nM
- inhibition [9]: Active
- inhibition [5]: Active
- IC50 [6]: > 54000 nM

SMILES: CC(C)(C)C1CCN1Cc1ccc(CNC(=O)c2ccc3nncn3c2)cc1 (stereo not given)
- IC50 [1]: 264 nM

Source: ChEMBL document CHEMBL4808215, “Discovery of Selective Small-Molecule Inhibitors for the ENL YEATS Domain” (J Med Chem, 2021)
